Reference: ChEMBL document CHEMBL3739417, “Synthesis and biological evaluation of novel 4,5-disubstituted 2H-1,2,3-triazoles as cis-constrained analogues of combretastatin A-4” (2015)

Key:
Format in all cases: functional
[1] = system: U-251; assay: Growth inhibition of human U251 cells after 48 hrs by sulforhodamine B assay; settings: U-251, 48 h
How it was run: (§1)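 NCI-60 panel screen by SRB assay (Rubinstein method). Percentage growth taken from optical density of SRB colour, read before and 48 hrs after exposure to compound or vehicle control. All analogues first screened at 10^-5 M. Analogues giving 60% growth inhibition at that level in at least eight lines then went to a five-concentration dose-response study.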

[2] = Growth inhibition of human DU145 cells after 48 hrs by sulforhodamine B assay; settings: DU-145, 48 h; how it was run: as §1
[3] = Growth inhibition of human HCT116 cells after 48 hrs by sulforhodamine B assay; settings: HCT-116, 48 h; how it was run: as §1
[4] = Growth inhibition of human SF268 cells after 48 hrs by sulforhodamine B assay; settings: SF-268, 48 h; how it was run: as §1
[5] = Growth inhibition of human MOLT4 cells after 48 hrs by sulforhodamine B assay; settings: MOLT-4, 48 h; how it was run: as §1
[6] = system: ACHN; assay: Growth inhibition of human ACHN cells after 48 hrs by sulforhodamine B assay; how it was run: as §1
[7] = system: MDA-MB-435; assay: Growth inhibition of human MDA-MB-435 cells after 48 hrs by sulforhodamine B assay; settings: MDA-MB-435, 48 h
How it was run: (§2)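 NCI-60 sulforhodamine B screen. Compounds were first tested at a single dose of 10⁻⁵ M; hits, defined as ≥60% growth inhibition in at least eight lines, went on to a five-concentration dose–response. SRB optical density was read before and 48 h after exposure to compound or vehicle. Percentage growth was calculated from OD.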

[8] = system: NCI-H460; assay: Growth inhibition of human NCI-H460 cells after 48 hrs by sulforhodamine B assay; settings: NCI-H460, 48 h; how it was run: as §1
[9] = Growth inhibition of human NCI-ADR-RES cells after 48 hrs by sulforhodamine B assay; how it was run: as §1
[10] = Growth inhibition of human RPMI8226 cells after 48 hrs by sulforhodamine B assay; settings: RPMI-8226, 48 h; how it was run: as §1
[11] = Growth inhibition of human SW620 cells after 48 hrs by sulforhodamine B assay; settings: SW-620, 48 h; how it was run: as §1
[12] = Growth inhibition of human LOXIMVI cells after 48 hrs by sulforhodamine B assay; settings: LOX IMVI; how it was run: as §1
[13] = Growth inhibition of human HOP62 cells after 48 hrs by sulforhodamine B assay; settings: HOP-62, 48 h; how it was run: as §1
[14] = system: SK-MEL-5; assay: Growth inhibition of human SK-MEL-5 cells after 48 hrs by sulforhodamine B assay; settings: SK-MEL-5, 48 h; how it was run: as §1
[15] = Growth inhibition of human HCC2998 cells after 48 hrs by sulforhodamine B assay; settings: HCC 2998, 48 h; how it was run: as §1
[16] = system: HT-29; assay: Growth inhibition of human HT-29 cells after 48 hrs by sulforhodamine B assay; settings: HT-29, 48 h; how it was run: as §1
[17] = system: A549; assay: Growth inhibition of human A549/ATCC cells after 48 hrs by sulforhodamine B assay; settings: A549, 48 h; how it was run: as §1
[18] = Growth inhibition of human SKOV3 cells after 48 hrs by sulforhodamine B assay; settings: SK-OV-3, 48 h; how it was run: as §1
[19] = Growth inhibition of human SF295 cells after 48 hrs by sulforhodamine B assay; settings: SF-295, 48 h; how it was run: as §1
[20] = system: SR; assay: Growth inhibition of human SR cells after 48 hrs by sulforhodamine B assay; how it was run: as §1
[21] = Growth inhibition of human OVCAR3 cells after 48 hrs by sulforhodamine B assay; settings: OVCAR-3, 48 h; how it was run: as §2
[22] = Growth inhibition of human SNB75 cells after 48 hrs by sulforhodamine B assay; settings: SNB-75, 48 h; how it was run: as §1
[23] = system: A498; assay: Growth inhibition of human A498 cells after 48 hrs by sulforhodamine B assay; settings: A498, 48 h; how it was run: as §2
[24] = Growth inhibition of human HOP92 cells after 48 hrs by sulforhodamine B assay; settings: HOP-92, 48 h; how it was run: as §1
[25] = system: CCRF-CEM; assay: Growth inhibition of human CCRF-CEM cells after 48 hrs by sulforhodamine B assay; how it was run: as §1
[26] = system: MDA-MB-468; assay: Growth inhibition of human MDA-MB-468 cells after 48 hrs by sulforhodamine B assay; settings: MDA-MB-468, 48 h; how it was run: as §1
[27] = system: KM12; assay: Growth inhibition of human KM12 cells after 48 hrs by sulforhodamine B assay; settings: KM12, 48 h; how it was run: as §1
[28] = system: SK-MEL-2; assay: Growth inhibition of human SK-MEL-2 cells after 48 hrs by sulforhodamine B assay; settings: SK-MEL-2, 48 h; how it was run: as §1
[29] = system: NCI-H23; assay: Growth inhibition of human NCI-H23 cells after 48 hrs by sulforhodamine B assay; settings: NCI-H23, 48 h; how it was run: as §1
[30] = system: CAKI-1; assay: Growth inhibition of human CAKI-1 cells after 48 hrs by sulforhodamine B assay; settings: CAKI-1, 48 h; how it was run: as §1
[31] = system: MCF7; assay: Growth inhibition of human MCF7 cells after 48 hrs by sulforhodamine B assay; settings: MCF7, 48 h; how it was run: as §1
[32] = Growth inhibition of human PC3 cells after 48 hrs by sulforhodamine B assay; settings: PC-3, 48 h; how it was run: as §1
[33] = Growth inhibition of human UO31 cells after 48 hrs by sulforhodamine B assay; settings: UO-31, 48 h; how it was run: as §1
[34] = Growth inhibition of human IGROV1 cells after 48 hrs by sulforhodamine B assay; settings: IGROV-1, 48 h; how it was run: as §1
[35] = system: MDA-MB-231; assay: Growth inhibition of human MDA-MB-231 cells after 48 hrs by sulforhodamine B assay; settings: MDA-MB-231, 48 h; how it was run: as §1
[36] = Growth inhibition of human HCT15 cells after 48 hrs by sulforhodamine B assay; settings: HCT-15, 48 h; how it was run: as §1
[37] = system: K562; assay: Growth inhibition of human K562 cells after 48 hrs by sulforhodamine B assay; settings: K562, 48 h; how it was run: as §1
[38] = read-out: LD50 (the source's name)

Q: For `Clc1ccc(-c2n[nH]nc2-c2ccccn2)c(Cl)c1`, which GI50 [1] is on record?
A: 5.35 µM

Q: What about the CC50 [1, 38] of the same compound?
A: > 100 µM

Q: What about the GI50 [2] of the same compound?
A: 1.41 µM

Q: And the CC50 [2, 38]?
A: > 100 µM

Q: And the GI50 [3]?
A: 2.89 µM

Q: What about the CC50 [3, 38] of the same compound?
A: > 100 µM

Q: What about the GI50 [4] of the same compound?
A: 7.36 µM

Q: And the CC50 [4, 38]?
A: > 100 µM

Q: And the GI50 [5]?
A: 4.23 µM

Q: What about the CC50 [5, 38] of the same compound?
A: > 100 µM

Q: What about the GI50 [6] of the same compound?
A: 1.75 µM

Q: What about the CC50 [6, 38] of the same compound?
A: > 100 µM

Q: What about the GI50 [7] of the same compound?
A: 2.2 µM

Q: What about the LC50 (concentration killing 50% of cells) ([7]; read-out: LD50) of the same compound?
A: > 100 µM

Q: And the GI50 [8]?
A: 3.67 µM

Q: What about the CC50 [8, 38] of the same compound?
A: > 100 µM

Q: And the GI50 [9]?
A: 3.92 µM

Q: What about the CC50 [9, 38] of the same compound?
A: > 100 µM

Q: And the GI50 [10]?
A: 10.7 µM

Q: And the CC50 [10, 38]?
A: > 100 µM

Q: And the GI50 [11]?
A: 4.4 µM

Q: And the LD50 (concentration killing 50% of cells) [11]?
A: > 100 µM

Q: What about the GI50 [12] of the same compound?
A: 4.83 µM

Q: And the CC50 [12, 38]?
A: > 100 µM

Q: What about the GI50 [13] of the same compound?
A: 5.32 µM

Q: And the LC50 (concentration killing 50% of cells) ([13]; read-out: LD50)?
A: > 100 µM

Q: And the GI50 [14]?
A: 7.89 µM

Q: What about the CC50 [14, 38] of the same compound?
A: > 100 µM

Q: What about the GI50 [15] of the same compound?
A: 9.16 µM

Q: What about the CC50 [15, 38] of the same compound?
A: > 100 µM

Q: And the GI50 [16]?
A: 4.56 µM

Q: What about the LC50 (concentration killing 50% of cells) ([16]; read-out: LD50) of the same compound?
A: > 100 µM

Q: And the GI50 [17]?
A: 4.85 µM

Q: And the CC50 [17, 38]?
A: > 100 µM

Q: And the GI50 [18]?
A: 2.72 µM

Q: What about the LC50 (concentration killing 50% of cells) ([18]; read-out: LD50) of the same compound?
A: > 100 µM

Q: And the GI50 [19]?
A: 3.01 µM

Q: What about the CC50 [19, 38] of the same compound?
A: > 100 µM

Q: And the GI50 [20]?
A: 5.43 µM

Q: What about the LC50 (concentration giving 50% net cell kill) ([20]; read-out: LD50) of the same compound?
A: > 100 µM

Q: And the GI50 [21]?
A: 3.38 µM

Q: What about the LC50 (concentration giving 50% net cell kill) ([21]; read-out: LD50) of the same compound?
A: > 100 µM

Q: And the GI50 [22]?
A: 1.58 µM

Q: What about the CC50 [22, 38] of the same compound?
A: > 100 µM

Q: What about the GI50 [23] of the same compound?
A: 3.18 µM

Q: What about the LC50 (50% net cell kill) ([23]; read-out: LD50) of the same compound?
A: > 100 µM

Q: And the GI50 [24]?
A: 3.28 µM

Q: And the CC50 [24, 38]?
A: > 100 µM

Q: And the GI50 [25]?
A: 3.38 µM

Q: And the LC50 (concentration killing 50% of cells) ([25]; read-out: LD50)?
A: > 100 µM

Q: What about the GI50 [26] of the same compound?
A: 3.2 µM

Q: What about the CC50 [26, 38] of the same compound?
A: > 100 µM

Q: And the GI50 [27]?
A: 6.87 µM

Q: And the LC50 (concentration killing 50% of cells) ([27]; read-out: LD50)?
A: > 100 µM

Q: And the GI50 [28]?
A: 6.52 µM

Q: What about the CC50 [28, 38] of the same compound?
A: > 100 µM

Q: And the GI50 [29]?
A: 9.13 µM

Q: And the LC50 (concentration giving 50% cell kill) ([29]; read-out: LD50)?
A: > 100 µM

Q: And the GI50 [30]?
A: 8.42 µM

Q: And the CC50 [30, 38]?
A: > 100 µM

Q: What about the GI50 [31] of the same compound?
A: 2.58 µM

Q: And the CC50 [31, 38]?
A: > 100 µM

Q: What about the GI50 [32] of the same compound?
A: 4.5 µM

Q: And the CC50 [32, 38]?
A: > 100 µM

Q: And the GI50 [33]?
A: 6.84 µM

Q: What about the LC50 (concentration killing 50% of cells) ([33]; read-out: LD50) of the same compound?
A: > 100 µM

Q: What about the GI50 [34] of the same compound?
A: 5.94 µM

Q: And the CC50 [34, 38]?
A: > 100 µM

Q: What about the GI50 [35] of the same compound?
A: 5.89 µM

Q: What about the CC50 [35, 38] of the same compound?
A: > 100 µM

Q: And the GI50 [36]?
A: 2.93 µM

Q: What about the CC50 [36, 38] of the same compound?
A: > 100 µM

Q: What about the GI50 [37] of the same compound?
A: 5.5 µM

Q: And the CC50 [37, 38]?
A: > 100 µM
